Screens as filed in PubChem BioAssay.
An excerpt weighted towards active compounds, which were near 1.2% of everything screened.
LANA-H2B inh = blockers of LANA interaction with H2A/H2B – biochemical, FP readout, HTS, primary screen | Protein LANA1 (Human herpesvirus 8 type P (isolate GK18)), Q9QR71 | cell-free LANA-H2A/H2B peptide, fluorescence polarization | inhibition, % (concentration not given with the values) | hit rate 0.6% among 320,000 | AID 2629, 2010; in the data active = inhibition mostly above about 10%, no sharp cut-off; inactive = mostly below about 6.7%
Target sequence (Q9QR71 whole entry, looked up): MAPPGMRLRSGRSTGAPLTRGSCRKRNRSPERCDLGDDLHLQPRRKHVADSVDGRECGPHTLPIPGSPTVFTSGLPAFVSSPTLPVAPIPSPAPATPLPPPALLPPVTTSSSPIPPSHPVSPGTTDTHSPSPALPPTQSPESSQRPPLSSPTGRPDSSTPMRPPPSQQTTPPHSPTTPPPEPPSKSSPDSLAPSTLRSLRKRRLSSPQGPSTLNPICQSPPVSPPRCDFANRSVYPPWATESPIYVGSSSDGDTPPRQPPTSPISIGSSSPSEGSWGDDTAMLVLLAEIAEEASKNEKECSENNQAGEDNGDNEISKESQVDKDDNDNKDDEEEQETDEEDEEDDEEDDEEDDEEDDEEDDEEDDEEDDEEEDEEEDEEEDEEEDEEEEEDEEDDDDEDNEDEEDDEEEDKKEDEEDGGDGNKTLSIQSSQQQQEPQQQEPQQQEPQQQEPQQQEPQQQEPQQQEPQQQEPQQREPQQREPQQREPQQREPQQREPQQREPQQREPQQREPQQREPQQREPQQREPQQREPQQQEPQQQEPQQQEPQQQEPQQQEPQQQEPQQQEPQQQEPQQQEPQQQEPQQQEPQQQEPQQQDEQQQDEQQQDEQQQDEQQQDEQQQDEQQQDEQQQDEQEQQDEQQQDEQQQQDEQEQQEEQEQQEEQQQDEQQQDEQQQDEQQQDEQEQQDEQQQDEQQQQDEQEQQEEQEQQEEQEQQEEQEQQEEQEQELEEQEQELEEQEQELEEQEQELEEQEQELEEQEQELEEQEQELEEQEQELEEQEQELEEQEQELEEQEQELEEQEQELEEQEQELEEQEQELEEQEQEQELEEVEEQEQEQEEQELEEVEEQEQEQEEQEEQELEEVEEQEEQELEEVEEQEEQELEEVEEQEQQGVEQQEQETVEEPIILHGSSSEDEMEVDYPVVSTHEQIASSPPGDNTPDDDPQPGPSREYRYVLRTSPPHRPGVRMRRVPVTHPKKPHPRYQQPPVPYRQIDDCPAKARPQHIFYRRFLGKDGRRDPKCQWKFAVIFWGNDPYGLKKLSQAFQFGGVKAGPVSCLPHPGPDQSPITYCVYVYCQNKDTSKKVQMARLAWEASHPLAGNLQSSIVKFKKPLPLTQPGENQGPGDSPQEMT
procasp3 activ = activators of human procaspase-3 D3A mutant, primary screen, biochemical, absorbance, PC-3 D3A mutant, single concentration; hit rate 0.11% among 330,000; Caspase-3 (Homo sapiens), P42574; recombinant procaspase-3 D3A, Ac-DEVD-pNA absorbance 405 nm; activation, % at 8.5 µM; AID 463141, 2010;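 active = activation above the mean of all tested compounds plus 3 SD, cut at about 21% in these data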;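 also: 0% = DMSO alone and 100% = DMSO wells spiked with extra 5 µM PC-3 D3A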
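assay system = Procaspase-3 D3A mutant | signal = absorbance at 405 nm, 0 and 120 min | times = 1 h preincubation plus 2 h reaction at 25 °C | repeats = single replicate | read-out = % activation between DMSO and enzyme-spiked controls | medium = Zinc-free HEPES saline buffer with Triton X-100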
CR mimetic SO = reduction of superoxide in aged yeast, primary screen, HTS; hit rate 0.18% among 330,000; AID 2690, 2010; S. cerevisiae aged cells, superoxide DHE fluorescence; active compounds read low; superoxide response (% of plate mean), % at 10 µM;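 active = superoxide response under a set limit, about three screen SD below normal, cut at about 65% in these data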;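 also: yeast aged for seven days with compound at 30 °C before DHE staining; 100% = average MFI of all compound-treated wells on the plate with controls excluded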
ASAP1 GAP inh = inhibitors of human ASAP1 ArfGAP activity, primary screen, biochemical, fluorescence polarization; ASAP1-stimulated ARF1 GTP hydrolysis, GDP FP detection; inhibition, % at 16.5 µM; hit rate 0.19% among 360,000; Arf-GAP with SH3 domain, ANK repeat and PH domain-containing protein 1 (Homo sapiens), …; AID 624377, 2012; in the data active = inhibition above about 25%;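 also: 0% = vehicle with enzyme and substrate and 100% = no enzyme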
ARFGAP1 inhibitor = inhibitors of rat ARFGAP1 GAP activity, primary screen, biochemical, fluorescence polarization, GDP tracer | inhibition, % at 16.5 µM | hit rate 0.26% among 360,000 | Arfgap1-stimulated ARF1 GTP hydrolysis, GDP FP detection | ADP-ribosylation factor GTPase-activating protein 1 (Rattus norvegicus), Q62848;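 active = inhibition above a per-plate limit, mean inhibition of low control wells plus 3 SD, cut at about 25% in these data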;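 also: 0% = DMSO wells with enzyme and 100% = wells lacking Arfgap1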
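System: truncated rat Arfgap1 GAP domain / Benchmarks: high control wells lacking Arfgap1, low control full reaction with DMSO / Times: compound-enzyme preincubation 20 min, reaction 120 min, detection 60 min, 25 °C / Repeats: one replicate per compound / Also added: human ARF1(Δ1-17)-GTP substrate / Measured by: Tracer-displacement fluorescence polarization with EDTA stop, 620/688 nm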
proCasp7 act = procaspase-7 activators, primary screen, counter-screen for procaspase-3 activator project, biochemical, absorbance, HTS, human; recombinant procaspase-7, Ac-DEVD-pNA absorbance 405 nm; D23A/D198A/D206A triple mutant, cannot self-cleave; scale: DMSO 0, 5 µM enzyme 100; activation, % at 8.5 µM; hit rate 0.093% among 330,000; AID 463210, 2010;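 active = percent activation above the screen-wide mean plus 3 SD, cut at about 25% in these data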
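Assay system: Uncleavable procaspase-7 mutant enzyme; Input: 2 µM procaspase-7 mutant as dispensed; Also added: DEVD-pNA substrate; Medium: Zinc-free HEPES pH 7.4 with 300 mM NaCl, 0.01% Triton X-100; Timing: 1 h compound preincubation, 2 h substrate cleavage, 25 °C; Measured by: Epi-absorbance of released pNA at 405 nm, two timepoints.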
Active calls of the source: *; nt = not tested or not shown; + = active, no number.

SMILES	LANA-H2B inh	procasp3 activ	CR mimetic SO	ASAP1 GAP inh	ARFGAP1 inhibitor	proCasp7 act
COc1ccccc1N(CC(=O)N(C)Cc1ccccc1)S(=O)(=O)c1cccs1	+	9	103	-5	-8	10
CC(Sc1nnc(C2CC2)n1C1CC1)C(=O)Nc1cccc(S(=O)(=O)N2CCOCC2)c1 (stereo not drawn)	18*	4	105	-17	-12	5
CC(=O)Oc1ccc(C(=O)Nn2cnnc2)cc1	18*	10	82	3	10	-1
O=C1NC(c2cccc([N+](=O)[O-])c2)Oc2ccccc21 (stereo not drawn)	4	-1	102	7	7	-2
CC(=O)c1sc(NC(=O)C(C)C)nc1C	-3	-4	98	-2	-4	-1
CCn1c(NC(=O)C(C)C)c2ccccc2nc1=O	11*	0	107	-1	8	12
O=C(O)c1ccccc1SCc1csc(-c2ccccc2)n1	12*	-6	116	-2	22	5
Cc1c(Br)c(-c2n[nH]c(=S)n2Cc2ccco2)nn1C	-7	-6	89	-3	4	2
COc1cccc(-c2ccc3c(c2)[C@@H]2C[C@H]4[C@@H](CN2CC3)[C@H](C)ON4C)c1	nt	nt	nt	-8	-15	nt
Cc1ccc2oc(=O)c(/C=C(\O)c3ccco3)nc2c1	4.3*	-14	95	-6	7	-23
OCCOCCNc1ncnc2c1cnn2-c1ccc(Cl)cc1	-3	1	146	1	7	11
CCOC(=O)C1=CCC(c2ccccc2)N(S(C)(=O)=O)C1 (stereo not drawn)	nt	nt	nt	0	5	nt
COc1ccccc1OCC(=O)Nc1cc(S(=O)(=O)N2CCOCC2)ccc1N1CCCCC1	-4	-8	94	9	8	-16
COc1ccc2c(C)cc(SCC(=O)NC3CCCC3)nc2c1	-5	-1	97	-2	-4	-3
Oc1cccc2ccc(/C=C/c3cccs3)nc12	13*	11	91	1	-9	-3
C=C[C@@H]1c2cc(C)ccc2N(S(=O)(=O)c2ccc(C)cc2)[C@H](c2ccccc2C(F)(F)F)C1(C#N)C#N	5	4	92	12	-6	1
O=C(COC(=O)C1CC2CCCC(C1)C2=O)NNC(=O)c1ccccc1F (stereo not drawn)	34*	-3	96	-4	12	-1
CCCCCCc1cc2cc(S(=O)(=O)c3ccc(Cl)cc3)c(=O)oc2cc1O	-5	-2	94	-6	7	-3
CN(C)CCCNc1ncnc2c1cnn2-c1ccccc1	14*	-3	106	nt	nt	4
O=C(CNc1ccccc1)N/N=C/c1cc([N+](=O)[O-])ccc1N1CCCC1	20	-44	103	0	14	-5
COCCOC(=O)C1=C(C)N(c2ccccc2)C(=S)NC1c1ccccc1C(F)(F)F (stereo not drawn)	35*	0	68	-7	-9	11
Cc1c(C)c2ccc(OCC(=O)N[C@@H](Cc3ccccc3)C(=O)O)cc2oc1=O	-6	7	126	3	1	10
COC(=O)[C@]1(C)N[C@H](CN(C)C(=O)Nc2ccc(C)cc2)[C@@H]2C(=O)N(C)C(=O)[C@@H]21	160*	-10	105	1	2	3
Cc1ccc(NC(=O)CCN2C(=O)c3ccccc3S2(=O)=O)cc1C	3	-4	102	2	5	5
CC(Oc1cccc(Cl)c1)c1ccnc2nc(/N=C/N(C)C)nn12 (stereo not drawn)	112*	3	100	4	6	-1
SMILES	LANA-H2B inh	procasp3 activ	CR mimetic SO	ASAP1 GAP inh	ARFGAP1 inhibitor	proCasp7 act
NS(=O)(=O)c1ccc(CCNC(=O)CNC(=O)c2ccc(Br)o2)cc1	23*	-6	163	nt	nt	-5
COc1ccc(-c2ccc(SCC(=O)Nc3cccc(C(C)=O)c3)nn2)cc1OC	2	-4	88	-2	1	8
CCOC(=O)N1CCN(C(=O)C[C@H]2C[C@@]3(C(=O)OC)C(=C[C@H](COCc4ccccc4)O[C@@H]3C)N(Cc3ccc4c(c3)OCO4)C2=O)CC1	nt	nt	nt	-1	3	nt
COc1ccc(/C=C2\SC(=S)N(C(C)C(=O)NC3C=CS(=O)(=O)C3)C2=O)cc1 (stereo not drawn)	-3	-8	86	6	4	-17
COC(=O)c1cccc(NC(=O)CC2C(=O)NCCN2C(=O)Nc2ccccc2)c1 (stereo not drawn)	189*	-3	98	-2	-5	1
Cc1cc(-c2cc(NC(=O)Cc3c[nH]c4ccccc34)ccc2N(C)c2cccnc2)ccc1F	nt	nt	nt	5	12	nt
CCc1cc(C(=O)N2CCN(S(=O)(=O)c3cc(C)ccc3C)CC2)sc1C	11	1	82	-21	0	-2
CC(NC(=O)[C@H](C)N1C(=O)N2CCc3c([nH]c4ccccc34)[C@@]2(C)C1=O)c1ccccc1 (stereo partly drawn)	-4	3	105	0	7	-1
COC(=O)c1ccc(NC(=O)C(OC)c2ccccc2)cc1 (stereo not drawn)	-2	3	109	-4	-1	6
COc1ccccc1N1CCN(C(=O)c2cc3cc(C)ccc3[nH]2)CC1	15*	6	110	-2	-7	15
Cc1nn(C)c(C(=O)Nc2ccc(S(=O)(=O)NC34CC5CC(CC(C5)C3)C4)cc2)c1Br	57*	9	115	nt	nt	11
Cc1ccc(CNC(=O)C2CCC(=O)N(CCc3ccccc3)C2)s1 (stereo not drawn)	18*	5	106	3	-12	-2
CS(=O)(=O)N1CC(C(=O)O)Oc2ccc(CC(=O)O)cc21 (stereo not drawn)	2	4	101	-7	-8	0
O=C(N/N=C\c1c(O)ccc2ccccc12)c1ccc(S(=O)(=O)N2CCCCC2)cc1	24*	-5	102	7	5	-6
Cc1nc(C(=O)Nc2ccc(F)cc2)nn1-c1ccc([N+](=O)[O-])cc1	12*	-1	97	-2	-4	-1
